Results as given in ChEMBL document CHEMBL4477205, “Discovery of New Chemical Entities for Old Targets: Insights on the Lead Optimization of Chromone-Based Monoamine Oxidase B (MAO-B) Inhibitors” (J Med Chem, 2016).
Blank lines part the entries; values can stand above or below the molecule they belong to. Calls of active or inactive are those of the source. No cut-off for these calls is given here.

Columns and labels:
[1] = target: T1, Amine oxidase [flavin-containing] B (Homo sapiens, UniProt P27338); assay: Reversible inhibition of human microsomal MAO-B expressed in recombinant baculovirus infected insect BTI-TN-5B1-4 cells assessed as increase in residual enzyme activity at 40 nM after 60 mins; conditions: bti-tn-5b1-4, 1 h, 0.04 µM
T1 sequence (P27338 whole entry): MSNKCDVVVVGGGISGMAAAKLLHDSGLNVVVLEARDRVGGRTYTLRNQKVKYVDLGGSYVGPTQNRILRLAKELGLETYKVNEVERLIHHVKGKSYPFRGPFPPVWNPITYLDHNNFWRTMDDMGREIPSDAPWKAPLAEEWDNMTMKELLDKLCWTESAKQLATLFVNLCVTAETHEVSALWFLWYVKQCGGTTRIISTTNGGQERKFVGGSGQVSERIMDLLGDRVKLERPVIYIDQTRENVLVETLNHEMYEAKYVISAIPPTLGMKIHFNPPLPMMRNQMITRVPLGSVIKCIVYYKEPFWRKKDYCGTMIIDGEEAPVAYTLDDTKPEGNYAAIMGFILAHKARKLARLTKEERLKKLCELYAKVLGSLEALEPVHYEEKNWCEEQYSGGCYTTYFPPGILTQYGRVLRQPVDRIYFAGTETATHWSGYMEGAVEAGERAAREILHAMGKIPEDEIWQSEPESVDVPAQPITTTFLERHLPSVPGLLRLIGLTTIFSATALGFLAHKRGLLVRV

[2] = target: T2, Amine oxidase [flavin-containing] A (Homo sapiens, UniProt P21397); assay: Inhibition of human microsomal MAO-A expressed in recombinant baculovirus infected insect BTI-TN-5B1-4 cells assessed as reduction in H2O2 production at 100 uM using p-tyramine as substrate after 15 mins by fluorescence assay
T2 sequence (P21397 whole entry): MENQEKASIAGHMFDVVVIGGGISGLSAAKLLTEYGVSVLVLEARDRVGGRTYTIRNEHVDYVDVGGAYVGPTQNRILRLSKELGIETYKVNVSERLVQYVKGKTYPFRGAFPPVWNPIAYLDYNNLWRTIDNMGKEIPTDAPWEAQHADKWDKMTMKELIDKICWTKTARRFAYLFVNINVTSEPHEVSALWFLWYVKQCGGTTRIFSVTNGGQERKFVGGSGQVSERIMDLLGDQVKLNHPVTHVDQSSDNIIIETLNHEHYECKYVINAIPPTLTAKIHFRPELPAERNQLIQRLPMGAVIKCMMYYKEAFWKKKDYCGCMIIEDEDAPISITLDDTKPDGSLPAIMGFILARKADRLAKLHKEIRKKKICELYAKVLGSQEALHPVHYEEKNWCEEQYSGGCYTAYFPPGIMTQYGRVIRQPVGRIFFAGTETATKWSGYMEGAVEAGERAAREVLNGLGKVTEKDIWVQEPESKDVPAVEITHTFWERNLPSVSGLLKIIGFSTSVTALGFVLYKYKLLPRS

SH-SY5Y [3] = assay: Cytotoxicity against human SH-SY5Y cells assessed as cell viability at 10 uM after 24 hrs by MTT assay (reference value: […] +/- 11.7 %); format: functional; conditions: read-out: Activity
SH-SY5Y [4] = assay: Cytotoxicity against human SH-SY5Y cells assessed as reduction in cell viability at 1 uM after 24 hrs by MTT assay; format: functional, cell-based
SH-SY5Y [5] = assay: Cytotoxicity against human SH-SY5Y cells assessed as reduction in cell viability at 1 to 10 uM after 24 hrs by neutral red uptake assay; format: functional, cell-based
Summary of the method: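 SH-SY5Y cells grown to confluence over 3 days and exposed 24 h to compound at 1 and 10 μM in serum-free medium, with a 0.1% DMSO vehicle control. Neutral red 50 μg/mL added for 2 h at 37 °C. Dye extracted with ethanol/water (1:1) containing 5% acetic acid and read at 540 nm. Uptake expressed as % of control.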

SH-SY5Y [6] = assay: Cytotoxicity against human SH-SY5Y cells assessed as cell viability at 1 uM after 24 hrs by MTT assay (reference value: […] +/- 11.7 %); format: functional; conditions: read-out: Activity
[7] = target: T1, Amine oxidase [flavin-containing] B; assay: biochemical; format: cell-based, BTI-TN-5B1-4
[8] = target: T2, Amine oxidase [flavin-containing] A; assay: Inhibition of human microsomal MAO-A expressed in recombinant baculovirus infected insect BTI-TN-5B1-4 cells assessed as reduction in H2O2 production using p-tyramine as substrate after 15 mins by fluorescence assay
[9] = target: T2, Amine oxidase [flavin-containing] A; assay: Inhibition of human microsomal MAO-A expressed in recombinant baculovirus infected insect BTI-TN-5B1-4 cells assessed as reduction in H2O2 production at 10 uM using p-tyramine as substrate after 15 mins by fluorescence assay
Homo sapiens = species on record: Homo sapiens; assay: Selectivity index, ratio of IC50 for human microsomal MAO-A expressed in recombinant baculovirus infected insect BTI-TN-5B1-4 cells to IC50 for human microsomal MAO-B expressed in recombinant baculovirus infected insect BTI-TN-5B1-4 cells

SMILES: C[C@H](NCc1ccc(OCc2cccc(F)c2)cc1)C(N)=O [SAFINAMIDE]
inhibition (INH) [1]: Active | INH [2]: Not Active

SMILES: Cc1ccc(NC(=O)c2coc3ccccc3c2=O)cc1C
viability at 10 µM (SH-SY5Y [3]): 74.5% | Activity (SH-SY5Y [4]): inactive | Activity (SH-SY5Y [5]): inactive

SMILES: O=C(Nc1cccc(Cl)c1)c1coc2ccccc2c1=O
viability at 10 µM (SH-SY5Y [3]): 43.7% | Activity (SH-SY5Y [5]): inactive | viability at 1 µM (SH-SY5Y [6]): 64.3%

SMILES: O=C(Nc1cc(Cl)c(Cl)c(Cl)c1)c1coc2ccccc2c1=O
IC50 ([7]; bti-tn-5b1-4): Nd(Insoluble) | IC50 [8]: Nd(Insoluble)

SMILES: O=C(Nc1ccc(Cl)c(Cl)c1)c1coc2ccccc2c1=O
IC50 ([7]; bti-tn-5b1-4): Nd(Insoluble) | IC50 [8]: Nd(Insoluble)

Second part, led by results:

IC50 ([7]; bti-tn-5b1-4): Nd(Insoluble) | IC50 [8]: Nd(Insoluble)
SMILES: O=C(Nc1ccc(S)cc1)c1coc2ccccc2c1=O

INH [9]: Not Active | IC50 ([7]; read-out: IC50): 1380 nM
SMILES: O=C(Nc1ccc(O)cc1)c1coc2ccccc2c1=O
Ratio IC50 (Homo sapiens): > 7.2
